Measurements from ChEMBL document CHEMBL4371095, “Triazole-Based Inhibitors of the Wnt/β-Catenin Signaling Pathway Improve Glucose and Lipid Metabolisms in Diet-Induced Obese Mice” (J Med Chem, 2019).
Calls of active or inactive are those of the source. No cut-off for these calls is given here.

Key:
Homo sapiens = organism: Homo sapiens; experiment: Ratio of IC50 for Wnt/beta-catenin signaling (unknown origin) expressed in HEK293 cells harboring GSK3B siRNA to IC50 for Wnt/beta-catenin signaling (unknown origin) expressed in HEK293 cells harboring siRNA; type: cell-based
[1] = Cmax in mouse at 10 mg/kg, po administered as single dose by LC-MS analysis; type: ADME, organism-based; set-up: dose 10 mg/kg, route oral; details: in vivo
Method in brief: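 Compound was dissolved at 1 mg/ml in 10% Kolliphor EL and 10% polyethylene glycol in saline. Ten mice were split into intravenous and oral groups and given a single 10 mg/kg dose. Tail-vein blood was sampled at several time points and analysed by LC/MS/MS.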

Mus musculus [2] = experiment: Decrease in hepatic CycD1 mRNA level in high fat diet fed C57BL/6J mouse at 40 mg/kg, ip administered every 2 days for 11 weeks by qPCR analysis; type: functional, organism-based
Method in brief: (§1)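 Male mice, 8 weeks old, fed a 45% kcal fat diet for 6 weeks, then dosed i.p. every 2 days in corn oil vehicle for 11 weeks. Liver mRNA of the indicated genes was quantified at sacrifice; mean ± SEM, n = 5 per group.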

Mus musculus [3] = experiment: Effect on hepatic FGF21 mRNA level in normal chow diet fed C57BL/6J mouse at 40 mg/kg, ip administered every 2 days for 11 weeks by qPCR analysis; type: ADME, organism-based; details: in vivo
Method in brief: (§2)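 Male mice, 8 weeks old, kept on normal chow throughout and dosed i.p. every 2 days in corn oil vehicle for 11 weeks. Body weight gain, liver/body weight ratio, and liver mRNA of the indicated genes were measured at sacrifice; mean ± SEM, n = 5 per group where stated.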

HEK293 [4] = experiment: Inhibition of Wnt/beta-catenin/Axin signaling (unknown origin) expressed in HEK293 cells assessed as decrease in CycD1 mRNA level after 48 hrs by qPCR analysis; type: cell-based; details: Homo sapiens
Method in brief: (§3)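 HEK293 cells were treated with compound for 48 h, harvested in TRIzol, and Wnt target gene mRNA was quantified by qPCR.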

[5] = Toxicity in high fat diet fed C57BL/6J mouse assessed as serum ALT level at 40 mg/kg, ip administered every 2 days for 11 weeks (reference value: 63.3 +/- 26.9 U/L); type: organism-based; details: in vivo
Mus musculus [6] = organism: Mus musculus; experiment: Inhibition of Wnt/beta-catenin/Axin signaling in mouse hepatocytes assessed as decrease in ACOT4 mRNA level at 5 uM by qPCR analysis; type: cell-based
Method in brief: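 Normal mouse hepatocytes were treated with 5 μM compound, and lipogenic and gluconeogenic gene mRNA was measured by qPCR; mean ± S.D. of triplicates.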

[7] = target: Casein kinase I isoform alpha (Homo sapiens) (UniProt P48729); experiment: Binding affinity to CK1alpha (unknown origin) by SPR analysis
Sequence of Casein kinase I isoform alpha (Homo sapiens) (P48729 2-337 limits assumed): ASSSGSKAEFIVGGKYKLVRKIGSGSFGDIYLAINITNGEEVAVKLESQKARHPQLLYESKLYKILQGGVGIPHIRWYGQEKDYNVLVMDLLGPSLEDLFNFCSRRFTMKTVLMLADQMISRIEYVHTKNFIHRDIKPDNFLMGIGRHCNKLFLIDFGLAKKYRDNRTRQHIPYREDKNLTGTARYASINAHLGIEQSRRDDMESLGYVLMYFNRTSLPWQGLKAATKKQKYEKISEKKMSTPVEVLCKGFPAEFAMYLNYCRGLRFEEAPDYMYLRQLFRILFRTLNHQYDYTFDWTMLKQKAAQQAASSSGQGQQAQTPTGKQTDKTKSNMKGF

[8] = Toxicity in normal chow diet fed C57BL/6J mouse assessed as serum total bilirubin level at 40 mg/kg, ip administered every 2 days for 11 weeks (reference value: 0.2 mg/dl); type: organism-based; details: in vivo
[9] = Inhibition of LiCl activated Wnt/beta-catenin signaling (unknown origin) expressed in HEK293 cells harboring TCF/LEF-responsive luciferase preincubated with cells followed by LiCl addition and measured after 24 hrs by luciferase reporter gene assay; type: cell-based; details: Homo sapiens
Method in brief: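 HEK293 cells carrying the TCF/LEF TOPFlash firefly luciferase reporter were stimulated with LiCl and treated with compound for 24 h. Luminescence was read, and IC50 was fitted from concentration–response data; mean ± S.D., n = 4.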

[10] = target: Glycogen synthase kinase-3 beta (Homo sapiens, UniProt P49841); experiment: Binding affinity to recombinant full length human N-terminal GST-tagged GSK3beta expressed in sf9 cells by SPR analysis
Sequence of Glycogen synthase kinase-3 beta (P49841 whole entry): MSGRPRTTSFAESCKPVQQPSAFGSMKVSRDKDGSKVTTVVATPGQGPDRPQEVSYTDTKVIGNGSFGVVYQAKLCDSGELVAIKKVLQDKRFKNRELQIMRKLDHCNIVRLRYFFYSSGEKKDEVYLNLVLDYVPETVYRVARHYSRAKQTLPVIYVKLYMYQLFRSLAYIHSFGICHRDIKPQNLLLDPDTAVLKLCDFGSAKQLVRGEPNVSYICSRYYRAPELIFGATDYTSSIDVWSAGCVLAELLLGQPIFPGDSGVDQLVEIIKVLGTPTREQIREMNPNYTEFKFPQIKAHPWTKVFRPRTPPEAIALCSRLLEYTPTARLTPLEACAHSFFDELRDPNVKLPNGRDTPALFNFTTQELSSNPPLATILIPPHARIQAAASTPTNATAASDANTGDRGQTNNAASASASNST
Method in brief: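 Recombinant GST-tagged human GSK3β. Binding was measured by surface plasmon resonance at a biosensor core facility, and K_D was determined.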

HEK293 [11] = experiment: Inhibition of Wnt3a activated Wnt/beta-catenin/Axin signaling (unknown origin) expressed in HEK293 cells assessed as degradation of beta-catenin by measuring decrease in beta-catenin protein expression at 1 to 10 uM after 2 hrs by Western blot method; type: cell-based; details: Homo sapiens
Method in brief: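 HEK293 cells stimulated with WNT3a were treated with compound for 2 h. Cells were lysed in 10 mM HEPES, 100 μM EDTA, 10 mM KCl, 0.5% NP40, protein was quantified by BCA, and β-catenin and Axin1 were resolved on 10% SDS-PAGE and immunoblotted.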

Mus musculus [12] = experiment: Decrease in hepatic FGF21 mRNA level in high fat diet fed C57BL/6J mouse at 40 mg/kg, ip administered every 2 days for 11 weeks by qPCR analysis; type: functional, organism-based; method in brief: as §1
[13] = Toxicity in normal chow diet fed C57BL/6J mouse assessed as serum alkaline phosphatase level at 40 mg/kg, ip administered every 2 days for 11 weeks (reference value: 66.5 +/- 1.8 U/L); type: organism-based; details: in vivo
Mus musculus [14] = experiment: Effect on hepatic CycD1 mRNA level in normal chow diet fed C57BL/6J mouse at 40 mg/kg, ip administered every 2 days for 11 weeks by qPCR analysis; type: ADME, organism-based; details: in vivo; method in brief: as §2
HEK293 [15] = experiment: Growth inhibition of HEK293 cells harboring Wnt after 24 hrs by CellTiter-Fluor assay; type: cell-based; details: human, hek293, 24 h
Method in brief: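 HEK293 cells stably carrying the TOPFlash reporter were plated at 2000/well in DMEM with 10% FBS and incubated overnight. Compound was added with recombinant human Wnt-3a, then incubated 24 h at 37 °C. CellTiter-Fluor reagent was added and fluorescence read after 30 min at 37 °C.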

[16] = Inhibition of Wnt3a activated Wnt/beta-catenin signaling (unknown origin) expressed in HEK293 cells harboring TCF/LEF-responsive luciferase preincubated with cells followed by Wnt3a addition and measured after 24 hrs by luciferase reporter gene assay; type: cell-based; details: Homo sapiens
Method in brief: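 HEK293 cells stably carrying TOPFlash/GFP were plated at 2000/well in DMEM with 10% FBS and kept overnight at 37 °C. Compound was pin-transferred, then recombinant human Wnt-3a was added (200 ng/mL working stock). After 24 h at 37 °C, ONE-Glo luminescence was read after 30 min. IC50 is mean ± SE from three independent experiments.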

[17] = Toxicity in high fat diet fed C57BL/6J mouse assessed as serum alkaline phosphatase level at 40 mg/kg, ip administered every 2 days for 11 weeks (reference value: 58.3 +/- 3.8 U/L); type: organism-based; details: in vivo
HepG2 = experiment: Inhibition of Wnt/beta-catenin deletion mutant signaling in human HepG2 cells at 50 nM after 24 hrs by luciferase reporter gene assay; type: cell-based
Method in brief: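 HepG2 cells carry the CTNNB1 Δ25–140 deletion and were transfected with the TCF/LEF luciferase reporter constructs. Compound was applied and reporter luminescence measured; mean ± S.D., n = 3.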

Mus musculus [18] = experiment: Effect on body weight gain in normal chow diet fed C57BL/6J mouse at 40 mg/kg, ip administered every 2 days for 11 weeks; type: ADME, organism-based; details: in vivo; method in brief: as §2
Mus musculus [19] = experiment: Effect on hepatic ACAT2 mRNA level in normal chow diet fed C57BL/6J mouse at 40 mg/kg, ip administered every 2 days for 11 weeks by qPCR analysis; type: ADME, organism-based; details: in vivo; method in brief: as §2
Axin-1 (Homo sapiens) = Axin-1 (Homo sapiens) (UniProt O15169); experiment: Binding affinity to Axin1 (unknown origin) by SPR analysis
Sequence of Axin-1 (Homo sapiens) (O15169 whole entry): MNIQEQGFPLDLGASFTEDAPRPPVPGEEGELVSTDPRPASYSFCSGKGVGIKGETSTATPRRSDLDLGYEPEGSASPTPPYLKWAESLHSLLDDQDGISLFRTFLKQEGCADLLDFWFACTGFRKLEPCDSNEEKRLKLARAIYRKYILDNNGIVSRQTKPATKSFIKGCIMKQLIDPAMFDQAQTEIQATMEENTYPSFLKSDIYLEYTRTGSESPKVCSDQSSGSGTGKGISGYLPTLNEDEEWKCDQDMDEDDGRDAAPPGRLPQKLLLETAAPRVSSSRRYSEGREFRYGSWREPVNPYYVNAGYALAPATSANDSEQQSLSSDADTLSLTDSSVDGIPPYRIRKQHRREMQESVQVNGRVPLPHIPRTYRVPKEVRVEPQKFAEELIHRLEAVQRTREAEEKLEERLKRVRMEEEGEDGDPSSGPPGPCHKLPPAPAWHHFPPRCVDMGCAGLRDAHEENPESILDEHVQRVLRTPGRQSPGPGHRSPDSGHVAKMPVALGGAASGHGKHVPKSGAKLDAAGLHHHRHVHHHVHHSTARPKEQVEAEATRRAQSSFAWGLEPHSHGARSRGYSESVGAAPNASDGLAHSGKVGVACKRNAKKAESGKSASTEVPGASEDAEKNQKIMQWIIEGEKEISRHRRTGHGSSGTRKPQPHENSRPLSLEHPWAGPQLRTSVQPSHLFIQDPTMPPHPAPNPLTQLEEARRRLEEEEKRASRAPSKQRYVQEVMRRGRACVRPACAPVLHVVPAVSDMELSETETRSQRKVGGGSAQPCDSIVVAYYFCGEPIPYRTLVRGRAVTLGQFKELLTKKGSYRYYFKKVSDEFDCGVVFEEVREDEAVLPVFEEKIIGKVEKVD

[20] = Toxicity in high fat diet fed C57BL/6J mouse assessed as serum BUN level at 40 mg/kg, ip administered every 2 days for 11 weeks (reference value: 17.3 +/- 0.5 mg/dl); type: organism-based; details: in vivo
HEK293 [21] = experiment: Inhibition of Wnt/beta-catenin/Axin signaling (unknown origin) expressed in HEK293 cells assessed as decrease in Axin2 mRNA level after 48 hrs by qPCR analysis; type: cell-based; details: Homo sapiens; method in brief: as §3

Compound: Cc1ccccc1-n1nnc(C(=O)Nc2ccc3ccccc3n2)c1C
- Ratio IC50 (Homo sapiens): 1.7
- Cmax [1]: 2200 ng/mL
- Activity (Mus musculus [2]): Active
- Activity (Mus musculus [3]): Non-Toxic
- inhibition (HEK293 [4]): Active
- Activity [5]: 21 U/L
- inhibition (Mus musculus [6]): Active
- Activity [7]: inactive
- Activity [8]: 0.2 mg/dL
- IC50 [9]: 6 nM
- Kd [10]: 4300 nM
- inhibition (HEK293 [11]): Active
- Activity (Mus musculus [12]): Active
- Activity [13]: 57.5 U/L
- Activity (Mus musculus [14]): Non-Toxic
- growth inhibition (GI) (HEK293 [15]): Non-Toxic
- IC50 [16]: 4.1 nM
- Activity [17]: 51 U/L
- inhibition (HepG2): inactive
- Activity (Mus musculus [18]): Non-Toxic
- Activity (Mus musculus [19]): Non-Toxic
- Activity (Axin-1 (Homo sapiens)): inactive
- Activity [20]: 14.8 mg/dL
- inhibition (HEK293 [21]): Active
